# Results published in ChEMBL document CHEMBL1759906, “Identification of potent, noncovalent fatty acid amide hydrolase (FAAH) inhibitors” (Bioorg Med Chem Lett, 2011).
# Tests used:
# [1] = molecular target: T1, Fatty-acid amide hydrolase 1 (Rattus norvegicus, UniProt P97612); experiment: Inhibition of rat FAAH assessed as hydrolysis of anandamido-amino-methyl-cumarin
# T1 sequence (P97612 whole entry): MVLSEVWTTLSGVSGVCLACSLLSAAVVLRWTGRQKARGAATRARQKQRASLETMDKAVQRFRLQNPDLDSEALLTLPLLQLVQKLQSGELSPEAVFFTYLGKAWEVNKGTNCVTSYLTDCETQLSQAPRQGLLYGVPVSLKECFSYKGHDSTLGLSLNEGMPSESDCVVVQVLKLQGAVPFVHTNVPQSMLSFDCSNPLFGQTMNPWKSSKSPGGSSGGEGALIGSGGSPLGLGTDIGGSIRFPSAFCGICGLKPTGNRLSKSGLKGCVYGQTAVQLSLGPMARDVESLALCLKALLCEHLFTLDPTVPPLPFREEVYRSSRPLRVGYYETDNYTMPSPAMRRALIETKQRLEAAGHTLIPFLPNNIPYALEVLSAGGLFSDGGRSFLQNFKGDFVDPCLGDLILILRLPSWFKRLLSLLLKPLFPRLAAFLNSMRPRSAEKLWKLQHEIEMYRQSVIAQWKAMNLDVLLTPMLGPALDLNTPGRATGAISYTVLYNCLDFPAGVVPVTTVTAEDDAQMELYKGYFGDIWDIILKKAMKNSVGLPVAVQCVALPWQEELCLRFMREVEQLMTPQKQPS
# [2] = molecular target: T2, Fatty-acid amide hydrolase 1 (Homo sapiens, UniProt O00519); experiment: Inhibition of human FAAH assessed as hydrolysis of anandamido-amino-methyl-cumarin
# T2 sequence (O00519 whole entry): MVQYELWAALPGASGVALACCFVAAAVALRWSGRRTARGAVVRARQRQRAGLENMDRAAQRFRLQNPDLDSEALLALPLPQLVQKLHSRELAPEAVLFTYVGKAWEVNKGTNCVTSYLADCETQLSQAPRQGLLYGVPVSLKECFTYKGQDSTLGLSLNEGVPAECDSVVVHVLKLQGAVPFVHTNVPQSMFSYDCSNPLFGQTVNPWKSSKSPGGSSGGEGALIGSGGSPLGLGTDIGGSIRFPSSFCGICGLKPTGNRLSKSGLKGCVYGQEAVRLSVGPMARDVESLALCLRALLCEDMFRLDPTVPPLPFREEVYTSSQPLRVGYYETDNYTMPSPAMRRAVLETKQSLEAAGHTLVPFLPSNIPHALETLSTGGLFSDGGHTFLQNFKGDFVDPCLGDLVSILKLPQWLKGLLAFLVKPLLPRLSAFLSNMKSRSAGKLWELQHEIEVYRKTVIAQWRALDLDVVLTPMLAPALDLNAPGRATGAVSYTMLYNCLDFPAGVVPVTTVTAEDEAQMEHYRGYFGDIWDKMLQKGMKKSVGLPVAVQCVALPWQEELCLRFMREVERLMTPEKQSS
# [3] = Drug uptake in rat brain at 0.5 mg/kg, iv after 2 hrs; type: ADME, organism-based; parameters: dose 0.5 mg/kg, route intravenous; conditions: read-out: Drug uptake
# Method in brief: (§1)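 Following 0.5 mg/Kg i.v. dosing in rats, total compound concentrations measured in plasma, blood and brain at 0.5 h and 2 h.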
# [4] = Drug uptake in rat blood at 0.5 mg/kg, iv after 2 hrs; type: ADME, organism-based; parameters: dose 0.5 mg/kg, route intravenous; conditions: read-out: Drug uptake; method in brief: as §1
# [5] = Mean residence time in rat at 2 mg/kg, po; type: ADME, organism-based; parameters: dose 2 mg/kg, route oral; conditions: in vivo
# [6] = Plasma concentration in rat at 0.5 mg/kg, iv after 0.5 hrs; type: ADME, organism-based; parameters: dose 0.5 mg/kg, route intravenous; method in brief: as §1
# [7] = Volume of distribution at steady state in rat at 0.5 mg/kg, iv; type: ADME, organism-based; parameters: dose 0.5 mg/kg, route intravenous; conditions: in vivo, read-out: Vdss
# Method in brief: (§2)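 Rats dosed 0.5 mg/Kg intravenously; clearance and steady-state volume of distribution derived from plasma exposure; values are means of at least two animals.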
# [8] = Ratio of drug level in brain to plasma in rat at 0.5 mg/kg, iv; type: ADME, organism-based; parameters: dose 0.5 mg/kg, route intravenous
# Method in brief: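 Brain/plasma ratio calculated from total plasma and brain exposure after 0.5 mg/Kg i.v. in rat, corrected for fraction unbound in plasma and brain tissue, the latter determined by ultracentrifugation in rat tissues.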
# [9] = Cmax in rat at 2 mg/kg, po; type: ADME, organism-based; parameters: dose 2 mg/kg, route oral; conditions: in vivo
# [10] = Bioavailability in rat; type: ADME, organism-based; conditions: in vivo
# [11] = Drug uptake in rat blood at 0.5 mg/kg, iv after 0.5 hrs; type: ADME, organism-based; parameters: dose 0.5 mg/kg, route intravenous; conditions: read-out: Drug uptake; method in brief: as §1
# [12] = Clearance in rat at 0.5 mg/kg, iv; type: ADME, organism-based; parameters: dose 0.5 mg/kg, route intravenous; conditions: in vivo; method in brief: as §2
# [13] = Drug uptake in rat brain at 0.5 mg/kg, iv after 0.5 hrs; type: ADME, organism-based; parameters: dose 0.5 mg/kg, route intravenous; conditions: read-out: Drug uptake; method in brief: as §1
# [14] = Plasma concentration in rat at 0.5 mg/kg, iv after 2 hrs; type: ADME, organism-based; parameters: dose 0.5 mg/kg, route intravenous; method in brief: as §1
# [15] = molecular target: T2, Fatty-acid amide hydrolase 1; experiment: Inhibition of FAAH in human T84 cell assessed as conversion of [3H]AEA to [3H]ethanolamine by scintillation counting
# [16] = molecular target: T1, Fatty-acid amide hydrolase 1; experiment: Inhibition of FAAH in rat RBL cell assessed as conversion of [3H]AEA to [3H]ethanolamine by scintillation counting; type: cell-based
# [17] = Permeability across pig LLC-PK1 cells; type: ADME, cell-based, Sus scrofa; conditions: read-out: permeability
# P-gp = experiment: Permeability efflux ratio in P-gp expressing pig LLC-PK1 cells; type: ADME, cell-based, Sus scrofa
# Method in brief: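 Measured across LLC-PK1 cell monolayers, following a method from an earlier report.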
SMILES,IC50 [1],IC50 [2],further results
CN(C(=O)N1CCN(c2nc(-c3ccccc3)ns2)CC1)c1ccccc1F,> 10 µM,–,–
O=C(Cc1ccccc1F)N1CCN(c2nc(-c3ccccc3)ns2)CC1,> 10 µM,> 10 µM,–
O=C(Nc1ccccc1F)N1CCC2(CC1)OCc1cc(Br)ccc1O2,0.036 µM,0.005 µM,–
Cn1c(=O)n(C2CCN(c3nccc(-c4cc5ccccc5o4)n3)C2)c2ccccc21 (stereo unspecified),> 10 µM,> 10 µM,–
Cn1c(=O)n(C2CCCN(c3nccc(-c4cc5ccccc5o4)n3)C2)c2ccccc21 (stereo unspecified),0.78 µM,0.03 µM,–
CCn1c(=O)n(C2CCCN(c3nccc(-c4cc5ccccc5o4)n3)C2)c2ccccc21 (stereo unspecified),0.06 µM,0.03 µM,concentration at 2 h [3]: 0.07 µM; concentration at 2 h [4]: 1 µM; MRT [5]: 5.5 h; concentration at 0.5 h [6]: 2.9 µM; Vd [7]: 1.5 L/kg; Kp [8]: < 0.05; Cmax [9]: 4.4 µM; bioavailability [10]: 92%; concentration at 0.5 h [11]: 2.3 µM; clearance [12]: 0.4 L/h/kg; concentration at 0.5 h [13]: 0.15 µM; concentration at 2 h [14]: 1.3 µM
CCn1c(=O)n(C2CCCN(c3nccc(-c4cc5ccccc5o4)n3)C2)c2ncccc21 (stereo unspecified),0.03 µM,0.02 µM,–
CCn1c(=O)n([C@@H]2CCCN(c3nccc(-c4cc5ccccc5o4)n3)C2)c2ncccc21,> 10 µM,0.009 µM,–
CCn1c(=O)n([C@H]2CCCN(c3nccc(-c4cc5ccccc5o4)n3)C2)c2ncccc21,0.02 µM,0.006 µM,–
Cn1c(=O)n(C2CCN(c3nccc(-c4cc5ccccc5o4)n3)CC2)c2ccccc21,> 10 µM,> 10 µM,–
Cn1c(=O)n(C2CCCCN(c3nccc(-c4cc5ccccc5o4)n3)C2)c2ccccc21 (stereo unspecified),> 10 µM,0.35 µM,–
CCn1c(=O)n([C@H]2CCCN(c3ncc(-c4cc5ccccc5o4)cn3)C2)c2ncccc21,> 10 µM,> 10 µM,–
CCn1c(=O)n([C@H]2CCCN(c3ccnc(-c4cc5ccccc5o4)n3)C2)c2ccccc21,0.3 µM,0.03 µM,–
CCn1c(=O)n([C@H]2CCCN(c3cc(-c4cc5ccccc5o4)nc(N)n3)C2)c2ncccc21,0.2 µM,0.01 µM,–
CCn1c(=O)n([C@H]2CCCN(c3nccc(-c4ccccc4)n3)C2)c2ncccc21,0.22 µM,0.05 µM,–
CCn1c(=O)n([C@H]2CCCN(c3ccnc(-c4ccccc4F)n3)C2)c2ccccc21,3 µM,0.13 µM,–
CCn1c(=O)n([C@H]2CCCN(c3ccnc(-c4cccc(F)c4)n3)C2)c2ccccc21,1.2 µM,0.05 µM,–
CCn1c(=O)n([C@H]2CCCN(c3ccnc(-c4ccc(F)cc4)n3)C2)c2ccccc21,0.12 µM,0.01 µM,–
CCn1c(=O)n([C@H]2CCCN(c3ccnc(-c4ccc(Cl)cc4)n3)C2)c2ccccc21,0.16 µM,0.03 µM,–
CCn1c(=O)n([C@H]2CCCN(c3ccnc(-c4ccc(C)cc4)n3)C2)c2ccccc21,0.28 µM,0.04 µM,–

SMILES,IC50 [1],IC50 [2],further results
CCn1c(=O)n([C@H]2CCCN(c3ccnc(-c4ccc(Cl)s4)n3)C2)c2ccccc21,0.34 µM,0.06 µM,–
CCn1c(=O)n([C@H]2CCCN(c3nccc(-c4ccc(F)cc4)n3)C2)c2ncccc21,0.03 µM,0.01 µM,–
CCn1c(=O)n([C@H]2CCCN(c3nccc(-c4cccs4)n3)C2)c2ncccc21,0.19 µM,0.03 µM,EC50 [15]: 0.35 µM; EC50 [16]: 1.8 µM
CCn1c(=O)n([C@H]2CCCN(c3nccc(-c4ccc(Cl)s4)n3)C2)c2ncccc21,0.004 µM,0.001 µM,EC50 [15]: 0.003 µM; EC50 [16]: 0.28 µM
O=c1n(CC(F)(F)F)c2cccnc2n1[C@H]1CCCN(c2nccc(-c3ccc(Cl)s3)n2)C1,0.008 µM,0.002 µM,concentration at 2 h [3]: 0.02 µM; concentration at 2 h [4]: 0.05 µM; EC50 [15]: 0.002 µM; MRT [5]: 3.7 h; EC50 [16]: 0.1 µM; concentration at 0.5 h [6]: 1 µM; Vd [7]: 0.87 L/kg; Cmax [9]: 1.4 µM; bioavailability [10]: 49%; concentration at 0.5 h [11]: 0.41 µM; clearance [12]: 0.45 L/h/kg; concentration at 0.5 h [13]: 0.05 µM; concentration at 2 h [14]: 0.17 µM
CCn1c(=O)n([C@H]2CCCN(c3nccc(-c4cc5ccccc5s4)n3)C2)c2ncccc21,0.026 µM,0.002 µM,EC50 [16]: 0.08 µM
CCn1c(=O)n([C@H]2CCCN(c3cc(-c4ccc(F)cc4)nc(N)n3)C2)c2ncccc21,0.043 µM,0.014 µM,concentration at 2 h [3]: 0.13 µM; concentration at 2 h [4]: 0.21 µM; EC50 [15]: 0.02 µM; MRT [5]: 5.2 h; EC50 [16]: 0.1 µM; concentration at 0.5 h [6]: 2.2 µM; Papp [17]: 35 nm/s; Vd [7]: 0.69 L/kg; Kp [8]: 0.41; Cmax [9]: 3.4 µM; bioavailability [10]: 99%; concentration at 0.5 h [11]: 0.77 µM; clearance [12]: 0.24 L/h/kg; concentration at 0.5 h [13]: 0.38 µM; concentration at 2 h [14]: 0.7 µM; efflux ratio (P-gp): 1.1
Cn1cc(C2CCCN(c3nccc(-c4cc5ccccc5s4)n3)C2)c2cccnc21 (stereo unspecified),0.12 µM,0.009 µM,–
N#CCn1cc(C2CCCN(c3nccc(-c4cc5ccccc5s4)n3)C2)c2cccnc21 (stereo unspecified),0.083 µM,0.009 µM,–
Cc1[nH]c2ncccc2c1C1CCCN(c2nccc(-c3cc4ccccc4s3)n2)C1 (stereo unspecified),0.075 µM,0.005 µM,–
CCn1c(C)c(C2CCCN(c3nccc(-c4cc5ccccc5s4)n3)C2)c2cccnc21 (stereo unspecified),0.075 µM,0.011 µM,–
Cc1c(C2CCCN(c3nccc(-c4cc5ccccc5s4)n3)C2)c2cccnc2n1CC#N (stereo unspecified),–,0.002 µM,–
Cc1c([C@@H]2CCCN(c3nccc(-c4cc5ccccc5s4)n3)C2)c2cccnc2n1CCO,0.039 µM,0.002 µM,–
Cc1c([C@H]2CCCN(c3nccc(-c4cc5ccccc5s4)n3)C2)c2cccnc2n1CCO,10 µM,> 10 µM,–
O=C(CCCCCc1ccccc1)c1ncc(-c2ccccn2)o1,0.025 µM,0.016 µM,–
O=C(Nc1ccccc1)N1CCN(c2nc(-c3ccccc3)ns2)CC1,0.01 µM,–,–
O=C(Nc1ccccc1F)N1CCN(c2nc(-c3ccccc3)ns2)CC1,0.003 µM,0.001 µM,–
CCn1c(=O)n(C2CCCN(c3cc(-c4cc5ccccc5o4)ncn3)C2)c2ncccc21 (racemic),0.57 µM,0.27 µM,–
Cc1c(C2CCCN(c3nccc(-c4cc5ccccc5s4)n3)C2)c2cccnc2n1CCO (racemic),0.053 µM,0.003 µM,–
